Measured values: ChEMBL document CHEMBL3232844, “Synthesis and structure activity relationships of schweinfurthin indoles” (2014)

Legend:
Assay type in all cases: functional
K562 = experiment: Cytotoxicity against human K562 cells; settings: for CC50: read-out: pLC50 (the source's name) (converted); for TGI: read-out: pTGI (converted)
Outline: (§1)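 Tested in a 60-cell-line human tumor panel screen; the read-out is growth inhibition, reported as GI50 for each cell line.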

RPMI-8226 = experiment: Cytotoxicity against human RPMI8226 cells; settings: for CC50: read-out: pLC50 (the source's name) (converted); for TGI: read-out: pTGI (converted); outline: as §1
[1] = Cytotoxicity against human EKVX cells; settings: for CC50: read-out: pLC50 (the source's name) (converted); for TGI: read-out: pTGI (converted); outline: as §1
HOP-92 = experiment: Cytotoxicity against human HOP92 cells; settings: for CC50: read-out: pLC50 (the source's name) (converted); for TGI: read-out: pTGI (converted); outline: as §1
NCI-H226 = experiment: Cytotoxicity against human NCI-H226 cells; settings: for CC50: read-out: pLC50 (the source's name) (converted); for TGI: read-out: pTGI (converted); outline: as §1
NCI-H23 = experiment: Cytotoxicity against human NCI-H23 cells; settings: for CC50: read-out: pLC50 (the source's name) (converted); for TGI: read-out: pTGI (converted); outline: as §1
SW-620 = experiment: Cytotoxicity against human SW620 cells; settings: for CC50: read-out: pLC50 (the source's name) (converted); for TGI: read-out: pTGI (converted)
Outline: (§2)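 Cell line run as part of the 60-cell-line screening panel; growth inhibition was reported as a GI50 for each line.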

Malme-3M = experiment: Cytotoxicity against human MALME-3M cells; settings: for CC50: read-out: pLC50 (the source's name) (converted); for TGI: read-out: pTGI (converted); outline: as §1
M14 = experiment: Cytotoxicity against human M14 cells; settings: for CC50: read-out: pLC50 (the source's name) (converted); for TGI: read-out: pTGI (converted); outline: as §1
NCI-H522 = experiment: Cytotoxicity against human NCI-H522 cells; settings: for CC50: read-out: pLC50 (the source's name) (converted); for TGI: read-out: pTGI (converted); outline: as §1
SK-MEL-28 = experiment: Cytotoxicity against human SK-MEL-28 cells; settings: for CC50: read-out: pLC50 (the source's name) (converted); for TGI: read-out: pTGI (converted); outline: as §1
[2] = Cytotoxicity against human OVCAR3 cells; settings: for GI50: OVCAR-3; for CC50: OVCAR-3, read-out: pLC50 (the source's name) (converted); for TGI: OVCAR-3, read-out: pTGI (converted); outline: as §1
[3] = Cytotoxicity against human OVCAR8 cells; settings: for GI50: OVCAR-8; for CC50: OVCAR-8, read-out: pLC50 (the source's name) (converted); for TGI: OVCAR-8, read-out: pTGI (converted); outline: as §1
RXF 393 = experiment: Cytotoxicity against human RXF393 cells; settings: for TGI: read-out: pTGI (converted); outline: as §1
[4] = Cytotoxicity against human UO31 cells; settings: for GI50 / LC50: UO-31; for TGI: UO-31, read-out: pTGI (converted); outline: as §2
[5] = Cytotoxicity against human Hs578T cells; settings: Hs-578T; for TGI: read-out: pTGI (converted); outline: as §1
MDA-MB-468 = experiment: Cytotoxicity against human MDA-MB-468 cells; settings: for TGI: read-out: pTGI (converted); outline: as §1

**Q.** What does the source list for `CC1(C)[C@H](O)CC[C@@]2(C)Oc3c(O)cc(/C=C/c4cc(O)c5cc[nH]c5c4)cc3C[C@H]12`?
**A.** GI50 (K562): 0.263 µM; CC50 (K562): > 100 µM; TGI (K562): 47.9 µM; GI50 (RPMI-8226): 0.0158 µM; CC50 (RPMI-8226): 11.5 µM; TGI (RPMI-8226): 0.0661 µM; GI50 [1]: 0.794 µM; CC50 [1]: > 100 µM; TGI [1]: 16.2 µM; GI50 (HOP-92): 0.501 µM; CC50 (HOP-92): > 100 µM; TGI (HOP-92): 5.5 µM; GI50 (NCI-H226): 19.5 µM; CC50 (NCI-H226): > 100 µM; TGI (NCI-H226): 75.9 µM; GI50 (NCI-H23): 1.32 µM; CC50 (NCI-H23): 41.7 µM; TGI (NCI-H23): 7.59 µM; GI50 (SW-620): 0.214 µM; CC50 (SW-620): 6.46 µM; TGI (SW-620): 1.35 µM; GI50 (Malme-3M): 3.02 µM; CC50 (Malme-3M): 60.3 µM; TGI (Malme-3M): 17 µM; GI50 (M14): 0.138 µM; CC50 (M14): 8.32 µM; TGI (M14): 0.646 µM; GI50 (NCI-H522): 1.07 µM; CC50 (NCI-H522): 38 µM; TGI (NCI-H522): 6.92 µM; GI50 (SK-MEL-28): 6.17 µM; CC50 (SK-MEL-28): > 100 µM; TGI (SK-MEL-28): > 100 µM; GI50 [2]: 3.47 µM; CC50 [2]: 66.1 µM; TGI [2]: 21.4 µM; GI50 [3]: 4.79 µM; CC50 [3]: > 100 µM; TGI [3]: 42.7 µM; GI50 (RXF 393): 0.01 µM; LC50 (RXF 393): 0.389 µM; TGI (RXF 393): 0.0246 µM; GI50 [4]: 0.209 µM; LC50 [4]: > 100 µM; TGI [4]: 2 µM; GI50 [5]: 0.01 µM; LC50 [5]: > 100 µM; TGI [5]: 0.427 µM; GI50 (MDA-MB-468): 1.2 µM; LC50 (MDA-MB-468): 36.3 µM; TGI (MDA-MB-468): 5.13 µM

**Q.** For `COc1cc(/C=C/c2cc(OC)c3c(CC=C(C)C)c[nH]c3c2)cc2c1O[C@]1(C)CC[C@@H](O)C(C)(C)[C@H]1C2`, which GI50 (K562) is on record?
**A.** 0.309 µM

**Q.** And the CC50 (K562)?
**A.** > 100 µM

**Q.** And the TGI (K562)?
**A.** 1.38 µM

**Q.** What about the GI50 (RPMI-8226) of the same compound?
**A.** 0.0776 µM

**Q.** What about the TGI (RPMI-8226) of the same compound?
**A.** 0.355 µM

**Q.** And the GI50 [1]?
**A.** 0.832 µM

**Q.** And the CC50 [1]?
**A.** > 100 µM

**Q.** What about the TGI [1] of the same compound?
**A.** 6.61 µM

**Q.** What about the GI50 (HOP-92) of the same compound?
**A.** 0.178 µM

**Q.** And the CC50 (HOP-92)?
**A.** 93.3 µM

**Q.** And the TGI (HOP-92)?
**A.** 5.62 µM

**Q.** And the GI50 (NCI-H226)?
**A.** 2.69 µM

**Q.** And the CC50 (NCI-H226)?
**A.** 32.4 µM

**Q.** And the TGI (NCI-H226)?
**A.** 9.77 µM

**Q.** What about the GI50 (NCI-H23) of the same compound?
**A.** 0.646 µM

**Q.** And the CC50 (NCI-H23)?
**A.** 26.9 µM

**Q.** And the TGI (NCI-H23)?
**A.** 3.55 µM

**Q.** What about the GI50 (SW-620) of the same compound?
**A.** 0.288 µM

**Q.** And the CC50 (SW-620)?
**A.** 4.07 µM

**Q.** What about the TGI (SW-620) of the same compound?
**A.** 1.12 µM

**Q.** And the GI50 (Malme-3M)?
**A.** 2 µM

**Q.** What about the CC50 (Malme-3M) of the same compound?
**A.** 91.2 µM

**Q.** What about the TGI (Malme-3M) of the same compound?
**A.** 8.71 µM

**Q.** What about the GI50 (M14) of the same compound?
**A.** 0.525 µM

**Q.** And the CC50 (M14)?
**A.** 46.8 µM

**Q.** What about the TGI (M14) of the same compound?
**A.** 2.82 µM

**Q.** What about the GI50 (NCI-H522) of the same compound?
**A.** 0.646 µM

**Q.** And the CC50 (NCI-H522)?
**A.** 5.25 µM

**Q.** What about the TGI (NCI-H522) of the same compound?
**A.** 2 µM

**Q.** What about the GI50 (SK-MEL-28) of the same compound?
**A.** 0.347 µM

**Q.** What about the CC50 (SK-MEL-28) of the same compound?
**A.** 15.8 µM

**Q.** And the TGI (SK-MEL-28)?
**A.** 2.24 µM

**Q.** And the GI50 [2]?
**A.** 2.82 µM

**Q.** What about the CC50 [2] of the same compound?
**A.** 38 µM

**Q.** And the TGI [2]?
**A.** 12 µM

**Q.** And the GI50 [3]?
**A.** 3.8 µM

**Q.** And the CC50 [3]?
**A.** 74.1 µM

**Q.** What about the TGI [3] of the same compound?
**A.** 23.4 µM

**Q.** And the GI50 (RXF 393)?
**A.** 0.0263 µM

**Q.** What about the LC50 (RXF 393) of the same compound?
**A.** 0.724 µM

**Q.** What about the TGI (RXF 393) of the same compound?
**A.** 0.105 µM

**Q.** What about the GI50 [4] of the same compound?
**A.** 0.437 µM

**Q.** And the LC50 [4]?
**A.** 56.2 µM

**Q.** And the TGI [4]?
**A.** 6.92 µM

**Q.** And the GI50 [5]?
**A.** 0.0537 µM

**Q.** And the LC50 [5]?
**A.** > 100 µM

**Q.** And the TGI [5]?
**A.** 0.692 µM

**Q.** What about the GI50 (MDA-MB-468) of the same compound?
**A.** 0.195 µM

**Q.** What about the LC50 (MDA-MB-468) of the same compound?
**A.** 10.5 µM

**Q.** What about the TGI (MDA-MB-468) of the same compound?
**A.** 1.1 µM

**Q.** Which results are given for `COc1cc(/C=C/c2cc(O)c3c(c2)C[C@@H]2C(C)(C)[C@H](O)CC[C@@]2(C)O3)cc2[nH]cc(CC=C(C)C)c12`?
**A.** GI50 (K562): 0.138 µM; CC50 (K562): > 100 µM; TGI (K562): 9.77 µM; GI50 (RPMI-8226): 0.0112 µM; CC50 (RPMI-8226): > 100 µM; TGI (RPMI-8226): 0.417 µM; GI50 [1]: 3.89 µM; CC50 [1]: 81.3 µM; TGI [1]: 39.8 µM; GI50 (HOP-92): 1.15 µM; CC50 (HOP-92): 81.3 µM; TGI (HOP-92): 22.9 µM; GI50 (NCI-H226): 8.32 µM; CC50 (NCI-H226): 72.4 µM; TGI (NCI-H226): 33.1 µM; GI50 (NCI-H23): 1.55 µM; CC50 (NCI-H23): 66.1 µM; TGI (NCI-H23): 26.9 µM; GI50 (SW-620): 0.302 µM; CC50 (SW-620): 21.4 µM; TGI (SW-620): 4.27 µM; GI50 (Malme-3M): 5.37 µM; CC50 (Malme-3M): > 100 µM; TGI (Malme-3M): 31.6 µM; GI50 (M14): 0.537 µM; CC50 (M14): 64.6 µM; TGI (M14): 32.4 µM; GI50 (NCI-H522): 1.66 µM; CC50 (NCI-H522): 20.9 µM; TGI (NCI-H522): 7.24 µM; GI50 (SK-MEL-28): 0.676 µM; CC50 (SK-MEL-28): 46.8 µM; TGI (SK-MEL-28): 10.7 µM; GI50 [2]: 8.71 µM; CC50 [2]: 63.1 µM; TGI [2]: 36.3 µM; GI50 [3]: 11.5 µM; CC50 [3]: 79.4 µM; TGI [3]: 47.9 µM; GI50 (RXF 393): 0.01 µM; LC50 (RXF 393): 8.51 µM; TGI (RXF 393): 0.0339 µM; GI50 [4]: 0.129 µM; LC50 [4]: 69.2 µM; TGI [4]: 21.4 µM; GI50 [5]: 0.01 µM; LC50 [5]: > 100 µM; TGI [5]: 0.977 µM; GI50 (MDA-MB-468): 0.182 µM; LC50 (MDA-MB-468): 67.6 µM; TGI (MDA-MB-468): 4.79 µM
